This is an account of results in ChEMBL document CHEMBL3580617, “Discovery of Benzimidazole CYP11B2 Inhibitors with in Vivo Activity in Rhesus Monkeys” (ACS Med Chem Lett, 2015).

The subject of assay [1] is Rhesus monkey. In words: Reduction in aldosterone levels in low sodium diet fed rhesus monkey at 0.01 to 0.3 mg/kg, iv followed by 0.3 mg/kg ACTH dosing and measured 30 mins to 180 mins post ACTH administration by UPLC coupled with tandem mass spectrometry. The assay is classed as functional, organism-based. The settings on record: Macaca mulatta; 0.001 to 0.3 mg/kg; in the assay text read “0.001 to 0.3 mg/kg” for “0.01 to 0.3 mg/kg”. An outline of the steps: (§1)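 Anesthetized rhesus monkeys were given i.v. doses from 0.001 to 0.3 mg/kg. Plasma aldosterone and 11-deoxycortisol were quantified by LC-MS at time points up to 180 min postdose, and AUCs were determined for each. Plasma drug was measured at 90 min postdose. Free (unbound) concentrations were calculated from the measured fraction unbound in rhesus plasma.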

For assay [2], the system named is Rhesus monkey. In words: Reduction in aldosterone levels in low sodium diet fed rhesus monkey at 0.01 mg/kg, iv followed by 0.3 mg/kg ACTH dosing and measured 30 mins to 180 mins post ACTH administration by UPLC coupled with tandem mass spectrometry. The assay is classed as functional, Macaca mulatta. An outline of the steps: as §1
The species named for assay [3] is Homo sapiens. Description: Selectivity index, ratio of IC50 for CYP19 (unknown origin) to IC50 for human CYP11B2.
Assay [4] is filed under the species Homo sapiens. Description: Selectivity index, ratio of IC50 for human CYP11B1 to IC50 for human CYP11B2. The essentials:
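Human CYP11B2 and CYP11B1 inhibition was tested in cell-based assays. Selectivity was taken as the hCYP11B1 IC50 divided by the hCYP11B2 IC50.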

Turning to `CC(C)(O)c1cncc(-c2nc3ccc(F)cc3n2C2CC2)c1` [MSD-CYP11B2], in the assay with Rhesus monkey [1], the inhibition entry was “Dose-dependent effect”. The “inhibition (INH)” value in the assay on Rhesus monkey [2] was determined as 62%.

For `Fc1cncc(-c2nc3cc(F)c(F)cc3n2C2CC2)c1`, the Ratio IC50 in the assay listed under Homo sapiens [3] stood at 500; in the assay listed under Homo sapiens [4], 93.
